Measured values taken from ChEMBL document CHEMBL1144899, “Influence of phenyl ring disubstitution on bisbenzimidazole and terbenzimidazole cytotoxicity: synthesis and biological evaluation as radioprotectors” (2003).
Several values for one entry are separate records, joined by “and”; a condition that tells them apart may be missing. Equal values may be shown once.

Assays:
[1] = In Vitro Cytotoxicity against BMG-1 (Human glioma cell line with a DNA index of 0.96; wild type TP 53) using Irradiation procedures followed by Macrocolony assay at 2 Gy and 10 (uM); format: functional
How it was run: (§1)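 Exponential BMG-1 (24 h after plating) given 10 μM drug 1 h before irradiation. Co-60 gamma rays at room temperature in growth medium, 0.5–1.2 Gy/min, at 2, 5 or 10 Gy. Cells plated for macrocolony assay, 8–10 days at 37 °C in 5% CO2; crystal violet-stained colonies >50 cells counted; survival as percent of irradiated control at each dose.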

[2] = Percent cell kill against BMG-1 (Human brain malignant glioma cell line with a DNA index of 0.96; wild type TP 53) at 1 hour incubation at 10 (uM)
Nucleic Acid [3] = experiment: DNA binding property using 100(uM) of calf thymus DNA (CTDNA) and at 10(uM) was determined; format: nucleic-acid assay; details: Bos taurus
How it was run: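 Calf thymus DNA (100 μM) with ligand at drug/DNA ratio r = 0.1 (10 μM drug) in 2 mM sodium cacodylate buffer, equilibrated 25 min. Thermal melting by absorbance at 260 nm, heated 25 to 100 °C at 0.5 °C/min; Tm taken as the midpoint of normalized curves, ΔTm relative to DNA alone. UV absorption (200–500 nm) and fluorescence emission spectra also recorded.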

[4] = In Vitro Cytotoxicity against BMG-1 (Human brain malignant glioma cell line with a DNA index of 0.96; wild type TP 53) using Macrocolony assay (clonogenicity) at 100 uM at 72 hours; format: functional; details: read-out: Survival
[5] = (§2) In Vitro Cytotoxicity against BMG-1 (Human glioma cell line with a DNA index of 0.96; wild type TP 53) using Irradiation procedures followed by Macrocolony assay at 10 Gy and 10 (uM); format: functional; how it was run: as §1
[6] = In Vitro Cytotoxicity against BMG-1 (Human brain malignant glioma cell line with a DNA index of 0.96; wild type TP 53) using MTT assay at 10 uM at 72 hours; format: functional
How it was run: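 Then MTT at 0.5 mg/mL final for 2 h at 37 °C; formazan dissolved in DMSO; absorbance read at 570 nm against 630 nm reference; results as percent survival.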

[7] = In Vitro Cytotoxicity against BMG-1 (Human brain malignant glioma cell line with a DNA index of 0.96; wild type TP 53) using MTT assay at 100 uM at 24 hours
[8] = In Vitro Cytotoxicity against BMG-1 (Human glioma cell line with a DNA index of 0.96; wild type TP 53) using Irradiation procedures followed by Macrocolony assay at 5Gy and 10 (uM); format: functional; how it was run: as §1
Nucleic Acid [9] = experiment: DNA binding property using 100(uM) of calf thymus DNA (CTDNA) and at 100(uM) was determined; format: nucleic-acid assay; details: Bos taurus
[10] = Percent cell kill against BMG-1 (Human brain malignant glioma cell line with a DNA index of 0.96; wild type TP 53) at 1 hour incubation at 100 (uM)
[11] = In Vitro Cytotoxicity against BMG-1 (Human glioma cell line with a DNA index of 0.96; wild type TP 53) using Macrocolony assay (clonogenicity) at 100 uM at 72 hours; format: functional; details: read-out: Survival
[12] = In Vitro Cytotoxicity against BMG-1 (Human brain malignant glioma cell line with a DNA index of 0.96; wild type TP 53) using Macrocolony assay at 10 uM […]; format: functional
How it was run: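 BMG-1 glioma cells in DMEM with 5% fetal calf serum at 37 °C, exponential phase, 24 h after plating. Drug (0.1, 1, 10 or 100 μM) given for 1 h, then washed off. 200–1200 cells plated and grown 8–10 days at 37 °C in 5% CO2. Colonies fixed in methanol and stained with crystal violet; colonies over 50 cells counted and expressed as percent of control.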

[13] = as §2; format: functional; remark: listed apart in the source
How it was run: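 Exponentially growing BMG-1 cells, 24 h after plating, given 10 μM ligand 1 h before irradiation. Co-60 gamma irradiation (2, 5 or 10 Gy) at room temperature in growth medium at 0.5–1.2 Gy/min. Cells then plated and colonies of more than 50 cells counted after 8–10 days. Survival expressed as percent of cells irradiated at the same dose without ligand.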

[14] = In Vitro Cytotoxicity against BMG-1 (Human glioma cell line with a DNA index of 0.96; wild type TP 53) using Irradiation procedures followed by Macrocolony assay at 5Gy and 10 (uM) at 24 hr; format: functional; details: in the assay text read “growth kinetics” for “Macrocolony assay”
Homo sapiens = organism: Homo sapiens; experiment: In Vitro Cytotoxicity against BMG-1 (Human glioma cell line with a DNA index of 0.96; wild type TP 53) using MTT assay at 100 uM at 72 hours; No effect on the proliferation kinetics of BMG-1 cells.; format: functional, cell-based

Compound | Survival [1] | Cell kill % [2] | Lambda-em (Nucleic Acid [3]) | Lambda-ex (Nucleic Acid [3]) | viability at 100 µM [4] | Survival [5] | Killed [6] | Lysis [7] | Survival [8] | Lambda-em (Nucleic Acid [9]) | Lambda-ex (Nucleic Acid [9]) | Tm (Nucleic Acid [9]) | ΔTm (Nucleic Acid [9]) | Cell kill % [10] | viability at 100 µM [11] | Protection [12] | Protection [13] | Protection [14] | NA (Homo sapiens)
CCOc1ccc(-c2nc3cc(-c4nc5cc(N6CCN(C)CC6)ccc5[nH]4)ccc3[nH]2)cc1 | 10% | 55% | 500 nm | 340 nm | 10% | 15% | 35% | 77% | 15% | 484 nm | 354 nm | 76 °C | 6 °C | 90% |  |  |  |  | 
COc1ccc(-c2nc3cc(-c4nc5cc(N6CCN(C)CC6)ccc5[nH]4)ccc3[nH]2)cc1OC |  |  | 500 nm | 340 nm |  |  |  |  |  | 484 nm | 354 nm | 76.4 °C | 6.4 °C | 27% | 73% | 82% | 100% | 84% | No effect on the proliferation kinetics of BMG-1 cells
COc1cc(-c2nc3cc(-c4nc5cc(-c6nc7cc(N8CCN(C)CC8)ccc7[nH]6)ccc5[nH]4)ccc3[nH]2)ccc1O | 24% |  | 500 nm | 350 nm | 92% | 100% |  |  | 37% | 418 nm and 441 nm | 356 nm and 391 nm | 78 °C | 8 °C |  |  | 37% |  | 100% | No effect on the proliferation kinetics of BMG-1 cells
